Bioassay records (PubChem BioAssay)
Most compounds without a hit are left out; they make up all but 2.9% or so of the library.
UBC13 inh – UBC13 polyubiquitin chain formation inhibitors, primary screen, biochemical, TR-FRET, uHTS; inhibition, % at 20 µM; 330,000 compounds, 0.47% hits; AID 485273, 2010; Ubiquitin-conjugating enzyme E2 N (Homo sapiens), P61088; in the data active means inhibition above about 45%, passing the limit was not always enough
MEKK2mut PB1 HTS – MEK5 binding signal on mutant MEKK2 PB1, primary screen, biochemical, multiplex bead flow cytometry, Alexa488-MEK5; percent response, % at 10 µM; Alexa488-MEK5 binding to MEKK2 mutant; AID 1530, 2009; 290,000 compounds, 0.35% hits; in the data active means percent response above about 24%, passing the limit was not always enough
MEKK2 WT-MEK5 – modulators of MEK5 binding to wildtype MEKK2, primary screen, biochemical, multiplex bead flow cytometry, Alexa488-MEK5; Alexa488-MEK5 binding to MEKK2 WT; actives lie on both sides; binding response (% of control), % at 10 µM; 290,000 compounds, 1.1% hits; AID 1531, 2009; in the data active means binding response below about 67% or above about 130%
Apaf-1 inh – inhibitors of human Apaf-1 apoptosome, primary screen, biochemical, DEVD-Rh110 fluorescence, uHTS | Apoptotic protease-activating factor 1 (Homo sapiens), O14727 | reconstituted apoptosome caspase-3 activity | inhibition, % at 20 µM | 330,000 compounds, 0.71% hits | AID 489030, 2010; active means inhibition of at least 40% at 20 µM;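 further: plate controls were DMSO wells for no effect and DEVD-CHO caspase inhibitor wells for full effect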
Target sequence (O14727 whole entry, looked up): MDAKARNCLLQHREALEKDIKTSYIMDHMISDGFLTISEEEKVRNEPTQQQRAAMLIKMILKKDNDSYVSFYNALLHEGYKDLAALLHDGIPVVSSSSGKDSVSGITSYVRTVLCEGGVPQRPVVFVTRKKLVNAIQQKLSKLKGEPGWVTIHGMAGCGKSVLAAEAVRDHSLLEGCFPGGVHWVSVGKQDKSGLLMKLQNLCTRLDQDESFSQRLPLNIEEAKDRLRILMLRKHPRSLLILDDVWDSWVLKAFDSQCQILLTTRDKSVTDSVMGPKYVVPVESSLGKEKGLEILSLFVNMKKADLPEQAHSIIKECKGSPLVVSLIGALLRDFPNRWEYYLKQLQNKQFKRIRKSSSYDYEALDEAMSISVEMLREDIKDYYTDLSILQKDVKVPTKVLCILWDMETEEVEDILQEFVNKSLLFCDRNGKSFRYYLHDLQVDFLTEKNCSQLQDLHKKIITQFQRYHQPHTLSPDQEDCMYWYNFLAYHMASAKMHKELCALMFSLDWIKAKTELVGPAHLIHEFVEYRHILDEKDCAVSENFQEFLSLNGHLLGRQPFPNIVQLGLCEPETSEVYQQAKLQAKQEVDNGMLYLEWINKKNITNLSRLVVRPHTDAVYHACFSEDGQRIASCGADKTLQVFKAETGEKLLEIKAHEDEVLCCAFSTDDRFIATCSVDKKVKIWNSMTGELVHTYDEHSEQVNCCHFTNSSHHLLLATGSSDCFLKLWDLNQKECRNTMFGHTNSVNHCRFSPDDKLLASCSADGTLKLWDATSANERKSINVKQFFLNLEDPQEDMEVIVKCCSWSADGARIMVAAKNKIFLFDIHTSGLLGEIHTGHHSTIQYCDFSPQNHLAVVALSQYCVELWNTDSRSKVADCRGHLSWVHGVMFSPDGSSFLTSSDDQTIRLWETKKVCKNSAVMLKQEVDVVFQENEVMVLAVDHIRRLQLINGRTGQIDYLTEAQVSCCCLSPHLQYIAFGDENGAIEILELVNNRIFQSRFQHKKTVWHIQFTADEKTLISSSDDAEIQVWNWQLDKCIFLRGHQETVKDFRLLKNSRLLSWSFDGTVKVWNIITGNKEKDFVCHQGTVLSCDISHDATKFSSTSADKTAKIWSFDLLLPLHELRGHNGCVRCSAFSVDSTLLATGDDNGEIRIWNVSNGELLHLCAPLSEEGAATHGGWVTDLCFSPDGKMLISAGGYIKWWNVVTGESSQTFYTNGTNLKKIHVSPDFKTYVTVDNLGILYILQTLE
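Material: cell-free apoptosome with Apaf-1, procaspase-3 and caspase-9; Buffer or medium: Hepes pH 7.5 with detergent and BSA; Reagent: cytochrome c trigger plus (Z-DEVD)2-Rh110 caspase-3 substrate; Times: compound with Apaf-1, dATP, procaspase-3 30 min, then 50 min reaction, room temperature; Technique: Rh110 fluorescence intensity.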
MEKK3 PB1 HTS – modulators of MEKK3-MEK5 PB1 binding, primary screen, biochemical, wildtype MEKK3, multiplex bead flow cytometry, Alexa488-MEK5; bead-based flow cytometry, Alexa488-MEK5 binding to MEKK3; actives lie on both sides; 0 = blocked by unlabeled MEK5, 100 = vehicle; binding response (% of control), % at 10 µM; 290,000 compounds, 1.4% hits; AID 1529, 2009;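 active means binding response more than 3 SD above or below the average of its plate-row segment, actives on both sides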;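 further: Alexa488 bead fluorescence after subtracting the streptavidin-only scavenger bead signal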
Apaf-1 inh conf – Apaf-1 inhibitors, single-dose retest, confirmation, biochemical, fluorescence, DEVD-Rh110, 20 µM | inhibition, % at 20 µM | reconstituted apoptosome, caspase-3 DEVD-Rh110 fluorescence | shares compounds with Apaf-1 inh | 1,800 compounds, 25% hits | AID 504614, 2011;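 active means mean inhibition of at least 40% at 20 µM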;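 further: plate controls were DMSO wells for no effect and DEVD-CHO caspase inhibitor control wells for full effect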
Rh110 quench – Rh110 fluorescence interference by putative Apaf-1 inhibitors, confirmation, artefact control for Apaf-1 inhibitor project, biochemical, 20 µM | AID 504615, 2011 | activation (fluorescence interference), % at 20 µM | 1,800 tested, under 10 active | quenched caspase reaction | shares compounds with Apaf-1 inh;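 active means signal rise of 40% or more at 20 µM, treated as a fluorescence artifact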
Apaf1 inh interf – fluorescence interference of Apaf-1 inhibitor hits, dose response, artefact control for Apaf-1 inhibitor project. shares compounds with Apaf-1 inh. fluorescence interference counterscreen, Apaf-1 assay format. IC50, µM. 460 tested, under 10 active. AID 588538, 2011; call rule not given here
An asterisk follows results filed as active.

How did Cc1[nH]n(-c2ccccc2)c(=O)c1/C=N/NC(=O)c1cccc(F)c1 do in these assays?
UBC13 inh: -1; MEKK2mut PB1 HTS: 3; MEKK2 WT-MEK5: 102; Apaf-1 inh: 62*; MEKK3 PB1 HTS: 103; Apaf-1 inh conf: 67*; Rh110 quench: 0; Apaf1 inh interf: >100

Results for CCCc1nc2ccccc2c(=O)n1-c1ccc(C(=O)OCC)cc1 ?
UBC13 inh: 1; MEKK2mut PB1 HTS: 3; MEKK2 WT-MEK5: 97; Apaf-1 inh: -4; MEKK3 PB1 HTS: 99

Results for CCCc1nc2cc3c(cc2[nH]1)n(C)c(=O)n3C ?
UBC13 inh: 0; MEKK2mut PB1 HTS: 5; MEKK2 WT-MEK5: 102; Apaf-1 inh: -5; MEKK3 PB1 HTS: 102

What do the screens show for `CCN(CC(=O)Nc1ccc(OC)cc1)C(=O)C1CCN(C(=O)c2ccc(Cl)cc2)CC1`?
UBC13 inh: 40; Apaf-1 inh: 58*; Apaf-1 inh conf: 38; Rh110 quench: 2

Results for O=C(CN1CCCC1)N1c2ccccc2Sc2ccc(Cl)cc21 ?
UBC13 inh: 0; MEKK2mut PB1 HTS: 5; MEKK2 WT-MEK5: 109; Apaf-1 inh: -2; MEKK3 PB1 HTS: 105

How did CC(=O)Nc1cccc(NC(=S)Nc2cccc3ccccc23)c1 do in these assays?
UBC13 inh: -9; MEKK2mut PB1 HTS: 3; MEKK2 WT-MEK5: 102; Apaf-1 inh: 97*; MEKK3 PB1 HTS: 103; Apaf-1 inh conf: 16; Rh110 quench: 1

Results for COc1ccccc1N1C(C)=CC(=C(C#N)c2nc3ccccc3s2)C=C1C ?
UBC13 inh: -14; MEKK2mut PB1 HTS: -2; MEKK2 WT-MEK5: 85; Apaf-1 inh: 56*; MEKK3 PB1 HTS: 97; Apaf-1 inh conf: 23; Rh110 quench: 1

Results for O=C(NC1CCCC1)C(c1ccc(O)cc1)N(CC1CCCO1)C(=O)C1COc2ccccc2O1 (centres undefined) ?
UBC13 inh: -1; MEKK2mut PB1 HTS: -1; MEKK2 WT-MEK5: 96; Apaf-1 inh: -9; MEKK3 PB1 HTS: 99

What do the screens show for `CCN1CCN(CC(=O)N2N=C(c3cccs3)CC2c2ccc(C)cc2)C(=O)C1=O` (centres undefined)?
UBC13 inh: -9; MEKK2mut PB1 HTS: 2; MEKK2 WT-MEK5: 101; Apaf-1 inh: 7; MEKK3 PB1 HTS: 105

How did COc1ccc(NS(=O)(=O)N2CCOCC2)cc1 do in these assays?
UBC13 inh: -6; MEKK2mut PB1 HTS: -5; MEKK2 WT-MEK5: 88; Apaf-1 inh: -11; MEKK3 PB1 HTS: 97

How did COc1ccc(NC(=O)CN(C)CC(=O)Nc2sc3c(c2C#N)CCC3)cc1 do in these assays?
UBC13 inh: 7; Apaf-1 inh: 20

Results for CC(C)CCNC(=O)NC(=O)CSc1ncccn1 ?
UBC13 inh: -15; MEKK2mut PB1 HTS: 2; MEKK2 WT-MEK5: 113; Apaf-1 inh: 12; MEKK3 PB1 HTS: 107

How did Cc1ccc(S(=O)(=O)Nc2ccc3c(c2)CC(=O)N([C@H](C)CO)C[C@@H](C)[C@H](CN(C)Cc2ccc(-c4ccccc4)cc2)O3)cc1 do in these assays?
UBC13 inh: 12; Apaf-1 inh: 41*; Apaf-1 inh conf: -2; Rh110 quench: 7

Results for CC1CCN(CCNC(=S)Nc2ccc(Cl)cc2)CC1 ?
UBC13 inh: 11; MEKK2mut PB1 HTS: 18; MEKK2 WT-MEK5: 120; Apaf-1 inh: -1; MEKK3 PB1 HTS: 106

How did CCOc1ccc2cc(C3CC(c4ccco4)=NN3S(=O)(=O)c3ccccc3)c(Cl)nc2c1 (centres undefined) do in these assays?
UBC13 inh: -11; MEKK2mut PB1 HTS: -2; MEKK2 WT-MEK5: 95; Apaf-1 inh: 6; MEKK3 PB1 HTS: 97

Results for CCN1CCN(c2ccc(S(=O)(=O)N3CCOCC3)cc2NC(=O)CC(C)C)CC1 ?
UBC13 inh: 25; Apaf-1 inh: 50*; Apaf-1 inh conf: 37; Rh110 quench: 4

What do the screens show for `COc1ccc(-c2ccc(-c3cc(=O)oc4cc(OC)c(OC)c(OC)c34)cc2)cc1`?
Apaf-1 inh: 19

What do the screens show for `O=C1/C(=C/Nc2ccc3c(c2)OCO3)CCc2ccccc21`?
UBC13 inh: -43; MEKK2mut PB1 HTS: 5; MEKK2 WT-MEK5: 93; Apaf-1 inh: 45*; MEKK3 PB1 HTS: 98; Apaf-1 inh conf: 32; Rh110 quench: 5

Results for CCN(CC)CCCN(C(=O)Cn1nnc(-c2ccc(OC)c(OC)c2)n1)C(C(=O)NC(C)(C)C)c1ccc(F)cc1 (centres undefined) ?
UBC13 inh: -9; MEKK2mut PB1 HTS: -5; MEKK2 WT-MEK5: 97; Apaf-1 inh: 2; MEKK3 PB1 HTS: 98

What do the screens show for `Cc1cc2cc(CNC(=O)NC3CCCCC3)ccc2n1C`?
UBC13 inh: 7; MEKK2mut PB1 HTS: 7; MEKK2 WT-MEK5: 115; Apaf-1 inh: 51*; MEKK3 PB1 HTS: 109; Apaf-1 inh conf: 16; Rh110 quench: 11

How did C[C@@]12CCC=C[C@H]1[C@H](c1ccc3ccccc3c1Br)N(Cc1ccccc1)C2=O do in these assays?
UBC13 inh: 2; MEKK2mut PB1 HTS: -5; MEKK2 WT-MEK5: 91; Apaf-1 inh: 49*; MEKK3 PB1 HTS: 96; Apaf-1 inh conf: 50*; Rh110 quench: 4; Apaf1 inh interf: >100

What do the screens show for `CC(C(=O)NCCS(=O)(=O)c1ccc(Cl)cc1)S(=O)(=O)c1ccc(Cl)cc1` (centres undefined)?
UBC13 inh: -6; MEKK2mut PB1 HTS: 2; MEKK2 WT-MEK5: 104; Apaf-1 inh: -1; MEKK3 PB1 HTS: 108

How did COc1ccc(/C=N/NC(=O)CCn2cnc(-c3ccccc3)c2-c2ccccc2)cc1 do in these assays?
UBC13 inh: 11; MEKK2mut PB1 HTS: 2; MEKK2 WT-MEK5: 106; Apaf-1 inh: 54*; MEKK3 PB1 HTS: 150*; Apaf-1 inh conf: 44*; Rh110 quench: 11; Apaf1 inh interf: >100

How did O=C1C(C2=C(O)c3ccccc3C2=O)=Nc2ccccc21 do in these assays?
UBC13 inh: -94; MEKK2mut PB1 HTS: 2; MEKK2 WT-MEK5: 97; Apaf-1 inh: 66*; MEKK3 PB1 HTS: 99; Apaf-1 inh conf: 99*; Rh110 quench: 12; Apaf1 inh interf: >100
